# Fewer inactive variants are shown than the library holds.
# B1: tRNA (parent)
# chain: GUUCCGUUGGCGUAAUGGUAACGCGUCUCCCUCCUAAGGAGAAGACUGCGGGUUCGAGUCCCGUACGGAACG
# Variants of: B1
# Assay: yeast fitness relative to wild type (ratio to wild type); higher = fitter; tRNA-Arg(CCU), competitive growth, 37 C, YPD
# Outline: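 The tRNA-Arg(CCU) gene variants were made by chemical synthesis with a 3% per-site mutation rate at 69 sites and inserted at the native genomic locus of Saccharomyces cerevisiae. After pooling, the strains were competed in YPD at 37°C for 24 hours in six parallel replicates. Gene amplicons from the start population and each end population were read by 100-nucleotide paired-end sequencing, and Darwinian fitness relative to wild type was taken from genotype frequency changes. Genotypes needed ≥ 100 starting reads, and estimates < 0.5 were set to 0.5.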
row,Variant,yeast fitness
1,A57G C60U A70U,≤ 0.5
2,G58A G67C A69C,0.542
3,C55U C61A,0.524
4,C55U C61G,≤ 0.5
5,G56C A57G G68U,≤ 0.5
6,G58A G68U A70G,0.601
7,C62A G63A A70C,0.54
8,C55U C61A A65U,0.581
9,C55U C61A A65G,≤ 0.5
10,C55U G56A,0.735
11,U59G U64C A65U,≤ 0.5
12,C61G G67C G68A,0.611
13,U59C C62A,0.75
14,A57G C61U,0.699
15,A57G C61G,0.61
16,U59C G67A,0.835
17,C55U U59A A70U,0.524
18,C60U C62U,0.659
19,C55U C61A G68C,≤ 0.5
20,G56C A69U,0.671
21,G58A G68U,0.835
22,G58C U64A,0.81
23,G58C A70C,0.923
24,G58C A70U,1

row,Variant,yeast fitness
1,A57U C60G G67A G68C,≤ 0.5
2,C55U U59A,0.891
3,G58A C61U A70G,1.02
4,C60U U64A,0.656
5,C60G U64C,0.568
6,C61U U64G,0.674
7,G56C U59A A65G,0.571
8,C60G A69U A70U,0.545
9,C61A G67A A69C,0.524
10,A57C A70U,0.679
11,A57C A70C,0.676
12,C60G G67C,0.574
13,G56U U59G A70G,≤ 0.5
14,G58C U64A A69C,0.514
15,G58C U64A A69G,0.61
16,C55U C62G C66A,0.53
17,A57G C61G C66U,≤ 0.5
18,C60G G63C,≤ 0.5
19,G56A G63C,0.818
20,A57C C66U,0.652
21,A57C C66A,0.624
22,A57G A65U,0.699
23,U59G C60A,0.509
24,C61U A65C,0.864

row,Variant,yeast fitness
1,A57G U59C A70G,0.684
2,C61U G63U G68A,0.529
3,C60U A69U,0.771
4,C60U C66A,0.619
5,C60U C66G,0.687
6,C62G A69C,0.617
7,C62A G68A,0.797
8,C62A G68C,0.875
9,C60A A70U,0.68
10,C60G C66G A69U,≤ 0.5
11,G56A U59G,0.762
12,C61U A70G,0.979
13,C61U A70C,0.939
14,C60A C61G,0.635
15,C60A C61U,0.599
16,C62A G63C,0.661
17,C62A G63A,0.578
18,G56A C62G U64G,≤ 0.5
19,A57G C62G C66U,0.596
20,U59A A65C A70C,0.551
21,U59A C61U,0.711
22,U59A C61G,0.62
23,A57G C66G A69U,≤ 0.5
24,U59A C62G,0.563

row,Variant,yeast fitness
1,U59A C62A,0.657
2,G56A C60U,0.845
3,C60G C62U,0.743
4,C55U G58C,0.842
5,U59C C61G,0.588
6,A57U C61A,0.528
7,A57U C61G,0.592
8,G58C A69C,1.02
9,A57U A69U A70C,≤ 0.5
10,G56C A57G C61G C66U A69G,≤ 0.5
11,G58C U59C,0.948
12,G56C A57C A70G,0.594
13,G56A A65C,1.1
14,G56A A65G,1.01
15,G56C A65G,0.606
16,G56C U59G,0.693
17,G56C U59C,0.607
18,A57G G67C,0.932
19,C61U U64A A69G,0.597
20,A57C C62A A65C,≤ 0.5
21,G58C G68U,0.75
22,G58C G68A,0.776
23,G58C G68C,0.937
24,C61G G67C,0.61

row,Variant,yeast fitness
1,C61G G67A,0.592
2,A57G A70U,0.937
3,G58A U64G,1.01
4,G58A U64C,0.976
5,G58U G63C,0.586
6,G58U A65U,0.979
7,C61U,1.01
8,C61G,0.688
9,C61A,0.707
10,G56C A57U,0.562
11,A57C C62G,0.818
12,C60U G68C,0.752
13,C60U G63C,0.572
14,C60U C61A,0.659
15,C60U C61U,0.717
16,G58C U59A G67C,0.556
17,C62G G68A,0.56
18,C62G G68U,0.707
19,C62G G68C,0.592
20,A57C A69U,0.605
21,G58A C61G A70U,0.749
22,G58C G68A A70G,≤ 0.5
23,C60U A70C,0.732
24,C60U A70U,0.655

row,Variant,yeast fitness
1,A57G G58A C60A C66U,0.595
2,C60G C62G A70G,≤ 0.5
3,C55U G63A A70U,0.551
4,A57U C60G G68C,0.532
5,C61G A69C,0.748
6,C61G A69G,0.567
7,G56C C62A,0.563
8,A57C C61U,0.656
9,C60G C66G,0.576
10,C60A G68U,0.587
11,A57C U64A,0.707
12,G56C C62U A70U,0.598
13,G56A G67A A69C,0.797
14,G58A A65G,0.965
15,G58A A65C,1.05
16,A57U U64C,0.783
17,U59G A69C,0.653
18,U59G A69G,1
19,C61A U64A A69U,0.558
20,C62G C66U,0.652
21,C60A A65U,0.58
22,C60A G67A,0.679
23,A57G U59A C62U,≤ 0.5
24,U59G A70U,0.747

row,Variant,yeast fitness
1,C61U A65U C66U,≤ 0.5
2,C55U A70U,0.715
3,C55U A70C,0.938
4,G56A A57U A70U,≤ 0.5
5,A57C G68C,0.729
6,C60G C66G G68A,≤ 0.5
7,C62U A65G,0.886
8,C62U A65C,0.914
9,G56C G67U,0.524
10,G56C G67A,0.592
11,A57C G63A,0.558
12,C61U C66A,0.644
13,A57C G58A A70C,≤ 0.5
14,C61A A69U,0.816
15,C61A A69C,0.631
16,G58C G67U,0.832
17,A57C A65C,0.594
18,C55U A57G,0.747
19,C55U A57C,0.584
20,G56U A57G G68U,≤ 0.5
21,A57C A65U C66G,≤ 0.5
22,G58C A65U,0.88
23,G58C A65G,0.933

# — the RNAGym collection of RNA variant scans (doi:10.1126/science.aae0568)
